In data set [1] the target is T1, methionine synthase reductase (MSR), human, I22/S175 background (Homo sapiens, UniProt Q9UBK8).
T1 sequence (Q9UBK8 1-698): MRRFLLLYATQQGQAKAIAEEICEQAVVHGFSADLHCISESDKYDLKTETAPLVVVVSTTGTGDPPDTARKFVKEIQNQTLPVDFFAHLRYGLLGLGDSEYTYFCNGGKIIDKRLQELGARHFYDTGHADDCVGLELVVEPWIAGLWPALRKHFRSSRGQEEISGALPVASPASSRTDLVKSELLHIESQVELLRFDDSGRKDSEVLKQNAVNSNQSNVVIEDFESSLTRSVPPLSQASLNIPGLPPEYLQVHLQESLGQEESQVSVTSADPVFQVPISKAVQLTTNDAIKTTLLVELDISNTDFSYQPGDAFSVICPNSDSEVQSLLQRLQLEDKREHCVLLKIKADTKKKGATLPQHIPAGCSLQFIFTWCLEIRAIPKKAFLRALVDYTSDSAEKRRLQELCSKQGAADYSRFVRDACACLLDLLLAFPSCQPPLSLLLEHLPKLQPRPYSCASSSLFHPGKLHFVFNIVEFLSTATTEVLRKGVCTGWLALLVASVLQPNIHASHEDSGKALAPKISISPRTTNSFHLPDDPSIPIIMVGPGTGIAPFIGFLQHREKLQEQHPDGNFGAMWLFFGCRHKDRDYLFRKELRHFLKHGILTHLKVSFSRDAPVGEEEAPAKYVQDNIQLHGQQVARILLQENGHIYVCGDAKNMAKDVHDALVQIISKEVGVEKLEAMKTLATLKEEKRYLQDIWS
Nature of the data set: isothermal titration calorimetry. Format: binding. In a few lines: (§1)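 Recombinant wild-type or A129T MSR, 30-50 µM by Bradford and A454, was dialysed overnight against 50 mM Tris-HCl pH 7.5, filtered and degassed. NADP+ (500-850 µM) in the syringe was injected stepwise at 300 s intervals. Heats were corrected for dilution using post-saturation injections and fitted to a single-site model for KA and ΔH°. Runs were done in duplicate or triplicate.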

Data set [2] deals with T2, methionine synthase reductase (MSR), human, I22/S175 background (Homo sapiens, UniProt Q9UBK8, A129T).
T2 sequence (Q9UBK8 1-698 A129T): T1 sequence (Q9UBK8 1-698) with A129T
Nature of the data set: isothermal titration calorimetry. Format: binding. In a few lines: as §1

Substrate in the data set “purified protein”: NC(=O)C1=CN([C@@H]2O[C@H](COP(=O)(O)OP(=O)(O)OC[C@H]3O[C@@H](n4cnc5c(N)ncnc54)[C@H](OP(=O)(O)O)[C@@H]3O)[C@@H](O)[C@H]2O)C=CC1
Nature of the data set: purified protein. It is filed as biochemical, Homo sapiens. Conditions: cytochrome c as acceptor, 50 mM Tris pH 7.5, 37°C.

Positions count from the first letter of the chain named. Names may count otherwise.

With `NC(=O)c1ccc[n+]([C@@H]2O[C@H](COP(=O)(O)OP(=O)(O)OC[C@H]3O[C@@H](n4cnc5c(N)ncnc54)[C@H](OP(=O)(O)O)[C@@H]3O)[C@@H](O)[C@H]2O)c1` [NADP^+], the Kd was 54 ± 5.3 µM in data set [1] and 32 ± 2.9 µM in data set [2].

B1: methionine synthase reductase (MSR), human, I22/S175 background (Homo sapiens; A129T) (protein)
chain: T1 sequence (Q9UBK8 1-698) with A129T
On to B1, for which, in the data set “purified protein”, the Km was determined as 2.8 µM.

Broadly, the Kd is the concentration at which binding is half-saturated. One may read the Km as the concentration of substrate that gives half-maximal velocity.

The values above are taken from article PMC2645915 (Biochemistry, 2008).
